In ChEMBL document CHEMBL1124186, “Synthesis and evaluation of tylosin-related macrolides modified at the aldehyde function: a new series of orally effective antibiotics” (1988):
Converted amounts (≈) assume the structure as drawn.

Tests used:
Staphylococcus aureus [1] = test: In vivo effective dose against experimental infections in mice Staphylococcus aureus X1 when administered orally; type: functional; details: po
Staphylococcus aureus [2] = test: In vitro antimicrobial activity against aerobic bacteria Staphylococcus aureus X400; type: functional
Streptococcus pyogenes [3] = test: In vivo effective dose against experimental infections in rodent caused by Streptococcus pyogenes C203 when administered orally; type: functional; details: po
[4] = system: Haemophilus parainfluenzae; test: In vitro antimicrobial activity against aerobic bacteria Haemophilus parainfluenzae 9796; type: functional
[5] = system: Fusobacterium necrophorum; test: In vitro antimicrobial activity against anaerobic bacteria usobacterium necrophorum 6054A; type: functional
Streptococcus pneumoniae [6] = test: In vivo effective dose against experimental infections in mice Strep. pneumoniae park when administered orally; type: functional; details: po
Streptococcus [7] = test: In vitro antimicrobial activity against aerobic bacteria Streptococcus D 9960; type: functional
Haemophilus influenzae [8] = test: In vitro antimicrobial activity against aerobic bacteria Haemophilus influenzae 465; type: functional
Mus musculus [9] = test: Peripheral plasma levels in mice after oral administration of 100 mg/kg dose for 0.5 hr; type: functional, organism-based; set-up: dose 100 mg/kg
In short: (§1)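 Mice were given the compound orally and sampled for peripheral plasma at each time point. Plasma was assayed microbiologically against Micrococcus luteus seeded in Antibiotic Medium 1. Inhibition zone sizes were read, and concentrations were calculated from each compound's own standard curve. Each value is the mean of five mice per time point.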

Chlamydia trachomatis = test: In vitro antimicrobial activity against chlamydia trachomatis.; type: functional
Staphylococcus aureus [10] = test: In vitro antimicrobial activity against aerobic bacteria Staphylococcus aureus 513E; type: functional
Streptococcus pneumoniae [11] = test: In vitro antimicrobial activity against Streptococcus pneumoniae; type: functional
Rattus norvegicus [12] = test: Peripheral plasma levels in rats after oral administration of 100 mg/kg dose for 2 hr; type: functional, organism-based; set-up: dose 100 mg/kg
In short: (§2)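 Rats received 100 mg/kg orally and were sampled for peripheral plasma. Concentrations were measured by Micrococcus luteus agar-diffusion microbiological assay in Antibiotic Medium 1, with zone sizes converted using the standard curve for the appropriate compound. Each value is the average of three rats per time point.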

Mus musculus [13] = test: Peripheral plasma levels in mice after oral administration of 50 mg/kg dose for 2 hr; type: functional, organism-based; set-up: dose 50 mg/kg; in short: as §1
Clostridioides difficile = test: In vitro antimicrobial activity against anaerobic bacteria Clostridium difficile 2994; type: functional
Streptococcus pneumoniae [14] = test: In vivo effective dose against experimental infections in mice Strep. pneumoniae park when administered sc; type: functional
Staphylococcus aureus [15] = test: In vitro antimicrobial activity against aerobic bacteria Staphylococcus aureus V41; type: functional
Staphylococcus aureus [16] = test: In vitro antimicrobial activity against aerobic bacteria Staphylococcus aureus V135; type: functional
Streptococcus [17] = test: In vitro antimicrobial activity against aerobic bacteria Streptococcus D 2041; type: functional
Fusobacterium = test: In vitro antimicrobial activity against anaerobic bacteria fusobacterium symbiosum 1470; type: functional
Bacteroides fragilis [18] = test: In vitro antimicrobial activity against anaerobic bacteria bacteroides fragilis 1936B,; type: functional
[19] = system: Prevotella melaninogenica; test: In vitro antimicrobial activity against anaerobic bacteria bacteroides melaninogenicus 2736; type: functional
Staphylococcus aureus [20] = test: In vivo effective dose against experimental infections in mice Staphylococcus aureus X1 when administered sc; type: functional
Mus musculus [21] = test: Peripheral plasma levels in mice after oral administration of 50 mg/kg dose for 4 hr; type: functional, organism-based; set-up: dose 50 mg/kg; in short: as §1
Rattus norvegicus [22] = test: Peripheral plasma levels in rats after oral administration of 100 mg/kg dose for 0.25 hr; type: functional, organism-based; set-up: dose 100 mg/kg; in short: as §2
[23] = system: Peptoniphilus asaccharolyticus; test: In vitro antimicrobial activity against anaerobic bacteria peptococcus asaccharolyticus 1302; type: functional
Mus musculus [24] = test: Peripheral plasma levels in mice after oral administration of 50 mg/kg dose for 1 hr; type: functional, organism-based; set-up: dose 50 mg/kg; in short: as §1
Enterococcus faecium = test: In vitro antimicrobial activity against Streptococcus faecium X66; type: functional, streptococcus fae-cium
Haemophilus influenzae [25] = test: In vitro antimicrobial activity against Haemophilus influenzae.; type: functional
Streptococcus pyogenes [26] = test: In vivo effective dose against experimental infections in rodent caused by Streptococcus pyogenes C203 when administered sc; type: functional
Mus musculus [27] = test: Peripheral plasma levels in mice after oral administration of 50 mg/kg dose for 0.25 hr; type: functional, organism-based; set-up: dose 50 mg/kg; in short: as §1
[28] = system: Staphylococcus epidermidis; test: In vitro antimicrobial activity against aerobic bacteria Streptococcus epi 270; type: functional
[29] = system: Staphylococcus epidermidis; test: In vitro antimicrobial activity against aerobic bacteria Streptococcus epi 222; type: functional
[30] = system: Peptostreptococcus anaerobius; test: In vitro antimicrobial activity against anaerobic bacteria eubacterium peptostreptococcus anaerobius 1428,; type: functional
Clostridium perfringens = test: In vitro antimicrobial activity against anaerobic bacteria clostridium perfringens 81,; type: functional
Haemophilus influenzae [31] = test: In vitro antimicrobial activity against aerobic bacteria Haemophilus influenzae MX366,; type: functional
[32] = In vitro antimicrobial activity against anaerobic bacteria peptostreptococcus intermedius 1264; type: functional
[33] = system: Bacteroides thetaiotaomicron; test: In vitro antimicrobial activity against anaerobic bacteria bacteroides thetaiotaomicron 1438; type: functional
Streptococcus [34] = test: In vitro antimicrobial activity against aerobic bacteria Streptococcus B 5; type: functional
Bacteroides fragilis [35] = test: In vitro antimicrobial activity against anaerobic bacteria bacteroides fragilis 1877; type: functional
Rattus norvegicus [36] = test: Peripheral plasma levels in rats after oral administration of 100 mg/kg dose for 1 hr; type: functional, organism-based; set-up: dose 100 mg/kg; in short: as §2
Staphylococcus aureus [37] = test: In vitro antimicrobial activity against Staphylococcus aureus X1; type: functional
Staphylococcus aureus [38] = test: In vitro antimicrobial activity against aerobic bacteria Staphylococcus aureus V140,; type: functional
Streptococcus [39] = test: In vitro antimicrobial activity against aerobic bacteria Streptococcus D 8043; type: functional
Streptococcus pyogenes [40] = test: In vitro antimicrobial activity against Streptococcus pyogenes C203; type: functional
[41] = system: Prevotella melaninogenica; test: In vitro antimicrobial activity against anaerobic bacteria bacteroides melaninogenicus 1856,; type: functional
Rattus norvegicus [42] = test: Peripheral plasma levels in rats after oral administration of 100 mg/kg dose for 4 hr; type: functional, organism-based; set-up: dose 100 mg/kg; in short: as §2
Mus musculus [43] = test: Peripheral plasma levels in mice after oral administration of 100 mg/kg dose for 0.25 hr; type: functional, organism-based; set-up: dose 100 mg/kg; in short: as §1
Streptococcus pneumoniae [44] = test: In vitro antimicrobial activity against aerobic bacteria Streptococcus pneumoniae B1-438; type: functional, streptococcus pneum
Haemophilus influenzae [45] = test: In vitro antimicrobial activity against aerobic bacteria Haemophilus influenzae 76; type: functional
Eikenella corrodens = test: In vitro antimicrobial activity against anaerobic bacteria bacteroides corrodens 1874; type: functional
Phocaeicola vulgatus = test: In vitro antimicrobial activity against anaerobic bacteria bacteroides vulgatus 1211; type: functional
[46] = system: Staphylococcus epidermidis; test: In vitro antimicrobial activity against Staphylococcus epidermidis EPI1; type: functional
Collinsella aerofaciens = test: In vitro antimicrobial activity against anaerobic bacteria eubacterium aerofaciens 1235; type: functional
Cutibacterium acnes = test: In vitro antimicrobial activity against anaerobic bacteria propionibacterium acnes 79; type: functional
Mus musculus [47] = test: Peripheral plasma levels in mice after oral administration of 100 mg/kg dose for 4 hr; type: functional, organism-based; set-up: dose 100 mg/kg; in short: as §1
Mus musculus [48] = test: Peripheral plasma levels in mice after oral administration of 100 mg/kg dose for 1 hr; type: functional, organism-based; set-up: dose 100 mg/kg; in short: as §1
Clostridium septicum = test: In vitro antimicrobial activity against anaerobic bacteria clostridium septicum 1128; type: functional
Mus musculus [49] = test: Peripheral plasma levels in mice after oral administration of 50 mg/kg dose for 0.5 hr; type: functional, organism-based; set-up: dose 50 mg/kg; in short: as §1
Bacteroides fragilis [50] = test: In vitro antimicrobial activity against anaerobic bacteria bacteroides fragilis 111; type: functional
Streptococcus [51] = test: In vitro antimicrobial activity against aerobic bacteria Streptococcus B 14; type: functional
Anaerococcus prevotii = test: In vitro antimicrobial activity against anaerobic bacteria peptococcus prevoti 1281; type: functional
Rattus norvegicus [52] = test: Peripheral plasma levels in rats after oral administration of 100 mg/kg dose for 0.5 hr; type: functional, organism-based; set-up: dose 100 mg/kg; in short: as §2
Mus musculus [53] = test: Peripheral plasma levels in mice after oral administration of 100 mg/kg dose for 2 hr; type: functional, organism-based; set-up: dose 100 mg/kg; in short: as §1

CC[C@H]1OC(=O)C[C@@H](O)[C@H](C)[C@@H](O[C@@H]2O[C@H](C)[C@@H](O)[C@H](N(C)C)[C@H]2O)[C@@H](CCCl)C[C@@H](C)C(=O)/C=C/C(C)=C/[C@@H]1CO[C@@H]1O[C@H](C)[C@@H](O)[C@@H](OC)[C@H]1OC
ED50 (Staphylococcus aureus [1]): 9 mg/kg
MIC (Staphylococcus aureus [2]): 0.12 µg/mL (≈ 0.151 µM)
ED50 (Streptococcus pyogenes [3]): 5 mg/kg
MIC [4]: 32 µg/mL (≈ 40.4 µM)
MIC [5]: 8 µg/mL (≈ 10.1 µM)
ED50 (Streptococcus pneumoniae [6]): > 50 mg/kg
MIC (Streptococcus [7]): 8 µg/mL (≈ 10.1 µM)
MIC (Haemophilus influenzae [8]): 16 µg/mL (≈ 20.2 µM)
Concentration (Mus musculus [9]): 6.4 µg/mL
MIC (Chlamydia trachomatis): 0.25 µg/mL (≈ 0.315 µM)
MIC (Staphylococcus aureus [10]): 0.12 µg/mL (≈ 0.151 µM)
MIC (Streptococcus pneumoniae [11]): 1 µg/mL (≈ 1.26 µM)
Concentration (Rattus norvegicus [12]): 12.7 µg/mL
Concentration (Mus musculus [13]): 0.4 µg/mL
MIC (Clostridioides difficile): < 0.5 µg/mL
ED50 (Streptococcus pneumoniae [14]): > 20 mg/kg
MIC (Staphylococcus aureus [15]): 0.12 µg/mL (≈ 0.151 µM)
MIC (Staphylococcus aureus [16]): 0.25 µg/mL (≈ 0.315 µM)
MIC (Streptococcus [17]): 16 µg/mL (≈ 20.2 µM)
MIC (Fusobacterium): 2 µg/mL (≈ 2.52 µM)
MIC (Bacteroides fragilis [18]): 2 µg/mL (≈ 2.52 µM)
MIC [19]: 2 µg/mL (≈ 2.52 µM)
ED50 (Staphylococcus aureus [20]): 1.8 mg/kg
Concentration (Mus musculus [21]): < 0.1 µg/mL
Concentration (Rattus norvegicus [22]): 5.4 µg/mL
MIC [23]: 2 µg/mL (≈ 2.52 µM)
Concentration (Mus musculus [24]): 0.3 µg/mL
MIC (Enterococcus faecium): 8 µg/mL (≈ 10.1 µM)
MIC (Haemophilus influenzae [25]): 16 µg/mL (≈ 20.2 µM)
ED50 (Streptococcus pyogenes [26]): 0.7 mg/kg
Concentration (Mus musculus [27]): 0.3 µg/mL
MIC [28]: > 128 µg/mL
MIC [29]: 0.6 µg/mL (≈ 0.757 µM)
MIC [30]: < 0.5 µg/mL
MIC (Clostridium perfringens): < 0.5 µg/mL
MIC (Haemophilus influenzae [31]): 16 µg/mL (≈ 20.2 µM)
MIC [32]: 2 µg/mL (≈ 2.52 µM)
MIC [33]: 2 µg/mL (≈ 2.52 µM)
MIC (Streptococcus [34]): > 128 µg/mL
MIC (Bacteroides fragilis [35]): 2 µg/mL (≈ 2.52 µM)
Concentration (Rattus norvegicus [36]): 9.4 µg/mL
MIC (Staphylococcus aureus [37]): 0.25 µg/mL (≈ 0.315 µM)
MIC (Staphylococcus aureus [38]): 0.25 µg/mL (≈ 0.315 µM)
MIC (Streptococcus [39]): 4 µg/mL (≈ 5.05 µM)
MIC (Streptococcus pyogenes [40]): 0.25 µg/mL (≈ 0.315 µM)
MIC [41]: 1 µg/mL (≈ 1.26 µM)
Concentration (Rattus norvegicus [42]): 7.7 µg/mL
Concentration (Mus musculus [43]): 8.4 µg/mL
MIC (Streptococcus pneumoniae [44]): > 128 µg/mL
MIC (Haemophilus influenzae [45]): 16 µg/mL (≈ 20.2 µM)
MIC (Eikenella corrodens): 2 µg/mL (≈ 2.52 µM)
MIC (Phocaeicola vulgatus): 1 µg/mL (≈ 1.26 µM)
MIC [46]: 0.12 µg/mL (≈ 0.151 µM)
MIC (Collinsella aerofaciens): 4 µg/mL (≈ 5.05 µM)
MIC (Cutibacterium acnes): 16 µg/mL (≈ 20.2 µM)
Concentration (Mus musculus [47]): 0.3 µg/mL
Concentration (Mus musculus [48]): 2.8 µg/mL
MIC (Clostridium septicum): < 0.5 µg/mL
Concentration (Mus musculus [49]): 0.4 µg/mL
MIC (Bacteroides fragilis [50]): 2 µg/mL (≈ 2.52 µM)
MIC (Streptococcus [51]): 64 µg/mL (≈ 80.8 µM)
MIC (Anaerococcus prevotii): 1 µg/mL (≈ 1.26 µM)
Concentration (Rattus norvegicus [52]): 8.8 µg/mL
Concentration (Mus musculus [53]): 1.5 µg/mL
